Screening data: PubChem BioAssay, several laboratories
Rows were chosen to be rich in hits. Some 2.6% of all compounds tested hit in one or more screens of this group.
Exocytosis inh: lytic granule exocytosis inhibition | TALL-104 LAMP-1 surface exposure, flow cytometry; cells stimulated with thapsigargin and PMA | inhibition, % at 10 µM | hit rate 0.66% among 360,000;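 active = inhibition above about 55%, limit read from the data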
MC4R antagonist: antagonists of human melanocortin 4 receptor (MC4R); inhibition, % at 6.5 µM; P32245; hit rate 0.48% among 360,000; MC4R-expressing cells, MTII-stimulated cAMP, LANCE TR-FRET; AID 540295;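 active = inhibition above its plate's cutoff, the mean of tested wells on that plate plus 3 SD, cut at about 29% in these data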;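 note: 0% = Melanotan II alone and 100% = Melanotan II plus saturating MCL0020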
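Assay system: human MC4R-expressing U2OS cells; reagent: Melanotan II stimulation of cells; dosing: 6.5 µM single dose; timing: compound 30 min, challenge 1 h, detection 1 h; signal: TR-FRET cAMP assay; replicates: one well per compound, no replicates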
T cell modulator: modulates CD8 T cell binding to vesicles | 2C CD8+ T cell-vesicle binding, flow cytometry; active compounds read low | response (vesicle binding), % at 7 µM | hit rate 0.068% among 330,000 | AID 2052;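 active = response, share of CD8 T cells binding vesicles, and their 90th percentile fluorescence all below set limits, cut at about 80% in these data, passing the limit was not always enough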;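 note: values below 100% mean blocked vesicle binding to the CD8+ T cells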
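Assay system – 2C mouse CD8+ T cells · Also added – QL9-loaded Drosophila micro-vesicles · Timing – Cell–vesicle co-incubation 1.5 h at 37 °C, staining 20 min on ice · Signal – flow cytometry of vesicle-bound cells · Measure – percent CD8+ FL2 mean versus row control · Controls – Peptide-free naked vesicles (low) and QL9 vesicles with 0.7% DMSO vehicle (high)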
MC4R ag barr: activates human MC4R beta-arrestin recruitment; P32245; U2OS MC4R beta-arrestin complementation, luminescence; percent of melanotan II response, DMSO zero; activation, % at 8.9 µM; hit rate 0.98% among 360,000; AID 540308;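 active = activation above a per-plate cutoff, the mean activation of sample wells on that plate plus 3 SD, cut at about 8% in these data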
PGE2 EP2 inh: blocks the human prostaglandin E2 receptor EP2; P43116; hit rate 0.52% among 260,000; AID 1422; C6 glioma cells expressing human EP2, cAMP TR-FRET; cells stimulated with saturating PGE2; inhibition, % at 25 µM;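 active = percent inhibition above 40 after rounding to a whole number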;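 note: rat C6 glioma host cells with rolipram phosphodiesterase inhibitor present; the protocol text gives 20 µM as final concentration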
Target sequence (P43116 whole entry, looked up): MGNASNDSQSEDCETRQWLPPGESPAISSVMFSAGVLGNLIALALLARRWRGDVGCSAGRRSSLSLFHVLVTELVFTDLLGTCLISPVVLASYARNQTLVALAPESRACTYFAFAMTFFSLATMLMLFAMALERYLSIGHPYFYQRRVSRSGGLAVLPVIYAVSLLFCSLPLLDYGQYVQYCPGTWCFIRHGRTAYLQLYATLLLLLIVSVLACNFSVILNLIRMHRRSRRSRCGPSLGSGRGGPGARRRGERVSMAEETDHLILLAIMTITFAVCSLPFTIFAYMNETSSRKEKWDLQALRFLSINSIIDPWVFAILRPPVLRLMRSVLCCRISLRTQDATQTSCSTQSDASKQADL
EP2 modulator: modulates human prostaglandin E2 receptor EP2 signaling. EP2-expressing cells, cAMP HTRF FRET, PGE2 co-stimulation. P43116. induction, % at 25 µM. hit rate 0.83% among 260,000. AID 940;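 active = compounds whose cAMP rise, as percent of the full-agonist control response, exceeds 60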;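 note: rat C6 glioma line stably carrying human EP2 under a CMV promoter; the protocol text gives 20 µM as final concentration; 100% = response of wells given 1 µM PGE2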
Exocytosis CP01: blocks lytic granule exocytosis; shares compounds with Exocytosis inh; hit rate 11% among 1,500; TALL-104 cells, LAMP-1 externalization, flow cytometry; stimulated with PMA plus thapsigargin; inhibition, % at 10 µM; in the data active = inhibition above about 60%;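 note: 0% = stimulated vehicle wells and 100% = unstimulated wells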
Numbers without * were called inactive; nt = not tested or not shown.

SMILES	Exocytosis inh	MC4R antagonist	T cell modulator	MC4R ag barr	PGE2 EP2 inh	EP2 modulator	Exocytosis CP01
COCC(C)n1c(C)cc(C(=O)COC(=O)C2=NN(c3ccccc3)C(=O)CC2)c1C (stereo not drawn)	-1	-3	311	-2	0	12	nt
CC1(C)CC2(CCCN(C(=S)Nc3ccccc3)C2)CCO1 (stereo not drawn)	1	19	463	-4	3	-7	nt
COc1ccc(N2CC(O)(c3ccc(C)cc3)[N+]3=C2CCCC3)cc1 (stereo not drawn)	0	-3	174	-1	6	-15	nt
COc1ccccc1CNC(=O)c1cccs1	-2	10	749	2	3	-11	nt
N#Cc1cc(Oc2cccc3cccnc23)c(-n2nnc3ccccc32)cc1C#N	99*	16	490	-3	5	0	-11
Cc1ccc(Cl)cc1N1CCN(C(=O)COc2ccc3c(c2)CCC3)CC1	0	1	548	-2	8	6	nt
Clc1ccc(CNc2ccc(N3CCN(Cc4ccccc4)CC3)cc2)cc1	67*	4	159	0	nt	nt	-13
COc1cc(OC)cc(-c2oc(=O)c3cc(OC)c(OC)cc3c2C#CCCO)c1	-2	2	432	-1	nt	nt	nt
CCCCN(CC(O)COc1cccc(C)c1)CC(O)COc1cccc(C)c1 (stereo not drawn)	83*	16	110	6	nt	nt	-4
C=C1c2nc3ccccc3n2C=C(c2ccc(C)cc2)N1c1ccccc1	90*	-3	nt	-1	nt	nt	-14
COc1ccc(N(C(=O)Cc2cccs2)C(C(=O)NC2CCCC2)c2ccncc2)cc1OC (stereo not drawn)	-13	0	296	-2	nt	nt	nt
CC(C)C[C@@]12C(=O)N(c3cccc(Cl)c3)C(=O)N1[C@H](c1ccc(Br)cc1)[C@@H]1C(=O)N(C(C)(C)C)C(=O)[C@@H]12	-5	5	216	2	nt	nt	nt
CCCS(=O)(=O)N1CCCC(C(=O)Oc2ccccc2Cl)C1 (stereo not drawn)	68*	10	158	0	nt	nt	-14
Cc1ccc(-c2nnc(-c3ccc(NC(=O)c4ccco4)cc3)o2)cc1	88*	4	152	3	18	22	-1
Cc1nn(C(=O)c2ccco2)c(C)c1Sc1ccc(Cl)cc1	0	7	106	1	10	-28	nt
COc1cccc(-c2cnc3c(NC=O)cc(-c4ccccc4)cn23)c1	97*	-17	nt	3	nt	nt	70*
COc1ccccc1CNC(=O)c1sccc1-c1ccccc1	66*	2	265	-1	nt	nt	-13
Cc1cc(C)nc(/N=C(\N)Nc2cccc(OCc3ccccc3)c2)n1	85*	-10	416	-2	15	-32	-10
CC(C)=CCC/C(C)=C/CNC(=O)C[C@H]1C[C@H](C(=O)N2CCOCC2)[C@@]2(C)c3[nH]c4ccc(Cl)cc4c3CCN2C1=O	70*	3	nt	0	nt	nt	11
Cc1cc([N+](=O)[O-])c(C(C)(C)C)cc1N	-2	7	544	0	9	10	nt
Cc1ccc(C(C)C)c(OCCNCc2ccccc2)c1	83*	3	566	4	nt	nt	-12
CC(C)Oc1ccc(C(=O)Nc2ccc(N3CCCC3)cc2)cc1	2	-3	343	7	7	-9	nt
CCOC(=O)c1c(-c2ccccc2)csc1NC(=O)CSc1ccccc1	1	20	169	0	4	55	nt
COc1ccc(NC(=O)CCC(=O)OCc2ccc(C(=O)Oc3ccc(Cl)cc3)cc2)cc1	-1	6	202	3	4	13	nt
CN(c1ccccc1)S(=O)(=O)c1cccc(NC(=O)CSc2n[nH]c(N)n2)c1	11	16	141	0	11	-24	nt
SMILES	Exocytosis inh	MC4R antagonist	T cell modulator	MC4R ag barr	PGE2 EP2 inh	EP2 modulator	Exocytosis CP01
CCOc1ccccc1NC(=O)COC(=O)C1CCC1	4	-4	581	-3	nt	nt	nt
OCCN1CCN(CC(O)COc2ccc(C34CC5CC(CC(C5)C3)C4)cc2)CC1 (stereo not drawn)	72*	4	240	5	8	-72	79*
S=C(NC1CCCCC1)N(CCc1ccccc1)CCc1ccccc1	3	12	221	5	7	38	nt
CCSc1nc2c(c(=O)[nH]c(=O)n2C)n1CC(O)COc1ccccc1 (stereo not drawn)	87*	23	280	1	6	-10	-2
COc1cccc(C(C(=O)NC2CCCCC2)N(C(=O)c2ccco2)c2ccccc2OC)c1 (stereo not drawn)	89*	8	370	-2	nt	nt	-7
COC(=O)Cn1cnc2sc(C)c(S(=O)(=O)N3CCC(C)CC3)c2c1=O	-2	-3	162	-1	12	0	nt
COc1ccccc1NC(=O)COC(=O)/C=C/c1ccccc1[N+](=O)[O-]	-7	8	154	2	5	-37	nt
O=C1CC(Sc2nnnn2-c2ccccc2)C(=O)N1c1cccc(Cl)c1 (stereo not drawn)	99*	27	413	0	15	-6	101*
COc1ccccc1NC(=O)c1ccc(C(=O)c2ccccc2)o1	86*	5	282	0	3	19	0
COc1ccc(OC)c(Nc2c3c(nc4ccccc24)CCC3)c1	58*	-26	261	-1	nt	nt	-1
CSc1ccc(CN2CCN(C(=O)c3ccc([N+](=O)[O-])cc3)CC2)cc1	-5	6	399	-2	5	-19	nt
COc1ccc2c(c1)c(=O)oc1cc(OCC(=O)NCC3CCC(C(=O)O)CC3)ccc12 (stereo not drawn)	4	-4	223	1	nt	nt	nt
Cc1ccc(CC2(OCCN(C)C)CCC(C(C)(C)C)CC2)cc1 (stereo not drawn)	-3	-7	nt	4	nt	nt	nt
CCCCCCSc1ccc(-c2nc3ccccn3c2NCCCC)cc1	70*	10	480	-1	nt	nt	7
COc1ccc(Oc2coc3cc(OCC(=O)Nc4ccccc4)ccc3c2=O)cc1	nt	nt	nt	nt	10	-8	nt
COc1ccc(Nc2nnc(SCC(=O)N3CC(=O)Nc4ccccc43)s2)cc1	-11	7	391	2	5	-14	nt
COc1ccc(-c2ccc(CCC(=O)O)n2-c2ccccc2OC)cc1	67*	-20	112	-2	nt	nt	-4
CCOC(=O)CSc1nc(CC)nc2ccccc12	3	7	482	-1	9	38	nt
CCOC(=O)C1c2cccc(O)c2CCN1C(C)=O (stereo not drawn)	114*	9	nt	-2	nt	nt	-13
